The values below come from paper PMC8048885 (International Journal of Cancer, 2021).

Read-outs that look alike come from different tables or passages of the source.

In data set [1] the test system is gastric H+/K+ adenosine triphosphatase (ATPase). Conditions: porcine gastric vessels, cited from earlier work.
The next data set has as its system intragastric pH. Conditions: cited from earlier work.
In a further data set the test system is CYP1A2. Conditions: cited from earlier work.
For data set [2] the following is noted: cited from earlier work.
The subject of the next data set is STS. The data set is classed as in vivo, human. The note with it: for median PFS: pazopanib 800 mg fasted cohort. Put shortly: (§1)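 PFS was defined as time on treatment until progression or death and analysed per tumour type, with GAS vs no GAS groups (PPI/H2A use on the days before first Cmin). Median PFS came from Kaplan-Meier with log rank test, and hazard ratios from univariate Cox regression; P<.05 was significant. Patients with GI abnormalities or on strong CYP3A4 inducers/inhibitors were excluded.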

The conditions of data set [3]: cited from earlier work. The source holds these as a separate data set.
A short description of data set [4]: first steady-state pazopanib trough concentration. Format: in vivo, human. A digest of the protocol:
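Observational study. Patients took the study drug 800 mg OD fasted or 600 mg OD with food and were advised to take a PPI/H2A 1 hour later; antacid users were counted as non-GAS. Only the first steady-state (>7 consecutive days) plasma trough was used, measured by validated HPLC-MS/MS.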

The test system of a further data set is advanced RCC. The data set is classed as in vivo, human. Conditions: univariate Cox regression. A digest of the protocol:
as §1

With `COc1ccnc(C[S+]([O-])c2nc3ccc(OC(F)F)cc3[nH]2)c1OC` (stereo not shown) [pantoprazole], the “inhibition of H+, K+ ATPase” value in data set [1] (at 45 minutes) is 50%. For the same compound, in the data set with intragastric pH (pantoprazole 40 mg), the “duration of pH elevation >4” value was 41.94 % of the day. For the same compound, the “effect on CYP1A2” value in the data set with CYP1A2 is recorded as “does not affect CYP1A2”.
Take `Cc1ccc(Nc2nccc(N(C)c3ccc4c(C)n(C)nc4c3)n2)cc1S(N)(=O)=O` [pazopanib]: the “solubility in aqueous solutions” value in data set [2] (above pH 4) is reported as “practically insoluble”; in data set [2] (pH 1), “slightly soluble”. Further, the results for the “median PFS” value in the data set with STS (with GAS) and in the data set with STS (without GAS) were 17 weeks and 32 weeks, respectively. The “hazard ratio for progression or death, with vs without GAS” value in the data set with STS (univariate Cox regression) was 3.89. Besides, the “increase of exposure on intake with a high caloric meal” value in data set [3] is ~ 2 fold. Also, the oral bioavailability entry in data set [3] is reported as “approximately 21%”. Besides, the “decrease of mean pazopanib Cmin levels” value in data set [3] (esomeprazole administered 12 hours after fasted intake of pazopanib) is 36%. Also, the “percentage of patients with Cmin below the target threshold of 20.5 mg/L” value in data set [4] (pazopanib 600 mg taken with food, with GAS) is given as 26.9%; in data set [4] (pazopanib 600 mg taken with food, without GAS) it was 14%; in data set [4] (pazopanib 800 mg taken fasted, with GAS), 33.3%; in data set [4] (pazopanib 800 mg taken fasted, without GAS), 19.5%. Also, the “hazard ratio for PFS, with vs without GAS” value in the data set with advanced RCC came out at 1.13.
Take `COc1ccc2[nH]c([S+]([O-])Cc3ncc(C)c(OC)c3C)nc2c1` (stereo not shown) [omeprazole]: the “time to fully inhibit the H+, K+ ATPase” value in data set [1] was 30 min. In addition, in the data set with intragastric pH (omeprazole 20 mg), the “duration of pH elevation >4” value is recorded as 49.16 % of the day. In addition, the “effect on CYP1A2” value with CYP1A2 was “dose‐dependent inducer of CYP1A2”.
